The record followed here is ChEMBL document CHEMBL3102763, “Synthesis, radiosynthesis and first in vitro evaluation of novel PET-tracers for the dopamine transporter: [(11)C]IPCIT and [(18)F]FE@IPCIT” (Bioorg Med Chem, 2013).

Data set [1] deals with T1, Sodium-dependent noradrenaline transporter (Homo sapiens, UniProt P23975). Briefly: Displacement of [3H][…] from human NET after 2 hrs by liquid scintillation counting analysis.
Data set [2] addresses T2, Sodium-dependent dopamine transporter (Homo sapiens, UniProt Q01959). Briefly: Displacement of [3H]WIN35428 from human DAT after 2 hrs by liquid scintillation counting analysis. In short, it runs like this: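 Competition binding on human DAT membranes (12.7 µg protein/unit) in 100 mM NaCl, 50 mM Tris-HCl pH 7.4, with [3H]WIN 35,428 added as a 3 nM solution. Nonspecific binding defined with 10 µM GBR 12909. After 2 h incubation, bound label is pelleted at about 40,000g, washed twice with ice-cold buffer and counted by β-scintillation. IC50 and Ki come from competition plots, three assays each in triplicate.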

Data set [3] can be described thus: Lipophilicity, log D of the compound. The data set is classed as physicochemical. The settings on record: octanol/water. In a few lines:
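HPLC method on a short polymeric ODP-50 column, with toluene and triphenylene co-injected as standards of known logD and k'. A linear gradient runs from 10% MeOH/90% 25 mM phosphate buffer to 100% methanol over 9.4 min at 1.5 mL/min.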

In data set [4] the target is T3, Sodium-dependent serotonin transporter (Homo sapiens, UniProt P31645). The experiment in a line: Displacement of [3H][…] from human SERT after 2 hrs by liquid scintillation counting analysis.
The species entered for data set [5] is Homo sapiens. The experiment in a line: Selectivity ratio of Ki for human SERT to Ki for human DAT. In a few lines: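 Ratio of Ki values from competition binding on human SERT membranes ([3H]imipramine) and human DAT membranes ([3H]WIN 35,428). Both were measured in 100 mM NaCl, 50 mM Tris-HCl pH 7.4 with 2 h incubation and scintillation counting.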
For data set [6], the species on record is Homo sapiens. The experiment in a line: Selectivity ratio of Ki for human NET to Ki for human DAT. In short, it runs like this: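 Ratio of Ki values from competition binding on human NET membranes ([3H]nisoxetine) and human DAT membranes ([3H]WIN 35,428). Both were measured in 100 mM NaCl, 50 mM Tris-HCl pH 7.4 with 2 h incubation and scintillation counting.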

The target of data set [7] is T1, Sodium-dependent noradrenaline transporter. Briefly: Binding affinity to NET (unknown origin). In a few lines:
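Human NET membranes (3 µg protein/unit) in 100 mM NaCl, 50 mM Tris-HCl pH 7.4, with [3H]nisoxetine as radioligand. Run as the DAT competition assay: 2 h incubation, centrifugation at about 40,000g and β-scintillation counting. IC50 and Ki are derived from competition plots.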

In data set [8] the target is T2, Sodium-dependent dopamine transporter. The experiment in a line: Binding affinity to DAT (unknown origin). In short, it runs like this:
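Competition binding on human DAT-expressing membranes (12.7 µg protein/unit) in 50 mM Tris-HCl, 100 mM NaCl, pH 7.4. The radioligand was ³H-WIN 35,428, added from a 3 nM solution. Non-specific binding was defined with 10 µM GBR 12909. After 2 h incubation, membranes were pelleted at about 40,000g and washed with ice-cold buffer, then counted by β-scintillation. IC50/Ki came from competition plots: three assays, each in triplicate.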

Data set [9] has as its target T3, Sodium-dependent serotonin transporter. Briefly: Binding affinity to SERT (unknown origin). In a few lines:
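Human SERT membranes (9 µg protein/unit) in 100 mM NaCl, 50 mM Tris-HCl pH 7.4, with [3H]imipramine as radioligand. Run as the DAT competition assay: 2 h incubation, centrifugation at about 40,000g and β-scintillation counting. IC50 and Ki are derived from competition plots.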

Data set [10] is described as follows: Drug metabolism in human liver microsomes after 1 hr by radio-HPLC analysis relative to control. The format is ADME. Conditions: read-out: Drug metabolism. In a few lines:
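Pooled human liver microsomes are preincubated 5 min at 37 °C in pH 7.4 phosphate buffer with an NADPH-generating system. Formulated radiotracer (6 µL) is then added in 300 µL final volume, with ethanol at or below 2%. Incubations are quenched with one volume MeOH/ACN (10/1), vortexed and centrifuged. Supernatants are analysed by radio-HPLC for percent intact tracer.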

The subject of another data set is CES1b/CES1c/CES2. The experiment in a line: Metabolic stability assessed as human CES1b/CES1c/CES2-mediated hydrolysis measuring compound remaining after 60 mins by radio-HPLC analysis. The data set is classed as ADME. Conditions: human carboxylesterases CES1b, CES1c and CES2, read-out: Stability. In a few lines:
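A 1/1/1 mixture (20 µL) of human CES1b, CES1c and CES2 (each 5 mg/mL) is diluted with 270 µL phosphate buffer pH 7.4. Radiotracer (6 µL) is incubated in it, quenched with MeOH/ACN (10/1) and centrifuged. Supernatants are analysed by radio-HPLC for percent intact tracer.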

Data set [11] in a line: Metabolic stability in human plasma assessed as compound remaining after 1 hr by radio-HPLC analysis. The settings on record: read-out: Stability. The format is ADME, cell-free. In a few lines:
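Radiotracer (10 µL) incubated in 500 µL pooled Li-heparin human plasma at 37 °C for up to 60 min, with ethanol kept at or below 2% final. Aliquots are quenched with one volume of ice-cold MeOH/ACN (10/1) and centrifuged (23,000g, 4 min, 5 °C). Supernatants are analysed by radio-HPLC for percent […].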

T3 sequence (P31645 whole entry): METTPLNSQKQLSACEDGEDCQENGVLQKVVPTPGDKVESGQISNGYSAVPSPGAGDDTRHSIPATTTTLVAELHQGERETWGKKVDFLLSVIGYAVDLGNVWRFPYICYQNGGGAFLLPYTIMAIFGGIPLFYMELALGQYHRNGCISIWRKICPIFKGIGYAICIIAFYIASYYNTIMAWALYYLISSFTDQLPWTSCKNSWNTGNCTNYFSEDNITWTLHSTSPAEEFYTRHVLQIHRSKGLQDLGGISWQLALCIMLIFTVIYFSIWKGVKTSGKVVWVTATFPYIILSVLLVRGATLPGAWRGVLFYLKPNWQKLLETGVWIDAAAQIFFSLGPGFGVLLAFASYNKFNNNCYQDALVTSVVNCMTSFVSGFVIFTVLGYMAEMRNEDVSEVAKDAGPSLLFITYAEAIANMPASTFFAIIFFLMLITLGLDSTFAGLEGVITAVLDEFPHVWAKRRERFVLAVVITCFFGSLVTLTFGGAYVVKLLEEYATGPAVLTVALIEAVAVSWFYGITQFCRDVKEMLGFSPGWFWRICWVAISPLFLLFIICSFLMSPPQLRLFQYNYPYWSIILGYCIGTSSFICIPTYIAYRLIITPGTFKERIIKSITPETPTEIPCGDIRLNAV
T1 sequence (P23975 whole entry): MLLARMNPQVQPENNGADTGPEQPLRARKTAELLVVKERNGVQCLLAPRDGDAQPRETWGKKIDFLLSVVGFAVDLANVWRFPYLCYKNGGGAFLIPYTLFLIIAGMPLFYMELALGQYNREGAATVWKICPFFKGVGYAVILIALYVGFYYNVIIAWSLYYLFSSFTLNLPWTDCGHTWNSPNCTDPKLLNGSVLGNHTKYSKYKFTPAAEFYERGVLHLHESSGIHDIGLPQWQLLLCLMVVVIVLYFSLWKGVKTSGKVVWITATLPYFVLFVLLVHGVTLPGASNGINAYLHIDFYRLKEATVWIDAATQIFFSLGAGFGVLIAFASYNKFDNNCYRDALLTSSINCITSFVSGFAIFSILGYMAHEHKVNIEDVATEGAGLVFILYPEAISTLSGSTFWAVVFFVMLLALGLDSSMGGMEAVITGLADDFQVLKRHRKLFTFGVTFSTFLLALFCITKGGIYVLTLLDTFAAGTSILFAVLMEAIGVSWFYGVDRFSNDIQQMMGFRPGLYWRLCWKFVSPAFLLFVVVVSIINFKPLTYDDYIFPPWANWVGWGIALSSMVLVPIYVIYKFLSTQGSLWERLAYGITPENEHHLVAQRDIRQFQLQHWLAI
T2 sequence (Q01959 whole entry): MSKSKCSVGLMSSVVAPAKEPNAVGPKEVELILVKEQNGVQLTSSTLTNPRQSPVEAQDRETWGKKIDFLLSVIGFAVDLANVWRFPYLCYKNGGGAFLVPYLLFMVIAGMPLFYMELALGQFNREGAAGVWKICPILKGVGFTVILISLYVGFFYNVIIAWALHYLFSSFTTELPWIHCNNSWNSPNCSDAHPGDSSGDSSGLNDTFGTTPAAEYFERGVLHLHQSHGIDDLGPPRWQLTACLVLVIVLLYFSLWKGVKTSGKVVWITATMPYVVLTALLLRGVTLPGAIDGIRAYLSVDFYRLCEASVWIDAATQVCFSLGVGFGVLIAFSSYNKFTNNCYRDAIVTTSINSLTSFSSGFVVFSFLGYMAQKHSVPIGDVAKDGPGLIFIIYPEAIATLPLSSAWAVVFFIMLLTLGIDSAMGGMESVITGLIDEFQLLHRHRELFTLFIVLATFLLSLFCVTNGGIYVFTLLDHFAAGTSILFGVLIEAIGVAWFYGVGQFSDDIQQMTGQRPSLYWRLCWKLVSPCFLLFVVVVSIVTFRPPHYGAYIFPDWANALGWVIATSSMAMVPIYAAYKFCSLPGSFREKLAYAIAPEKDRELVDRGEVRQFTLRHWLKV

For `O=C(OCCF)[C@H]1[C@@H](c2ccc(I)cc2)C[C@@H]2CC[C@H]1N2C/C=C/I`, the results for the Ki in data set [1], in data set [2] and in data set [4] were 153 nM, 1.33 nM and 2.4 nM, respectively. The compound also registered a logD in data set [3] of 5.39. The Ratio Ki in the data set listed under Homo sapiens [5] worked out at 1.8; in the data set filed under Homo sapiens [6] it was 115.

For `COC(=O)[C@H]1[C@@H](c2ccc(I)cc2)C[C@@H]2CC[C@H]1N2C`, the figures for the Ki in data set [7], in data set [8] and in [9] were 32.8 nM, 6.34 nM and 29.2 nM, respectively.

Turning to `COC(=O)[C@H]1[C@@H](c2ccc(I)cc2)C[C@@H]2CC[C@H]1N2C/C=C/I`, the metabolised at 1 h in [10] was 46.4%. Also, the Ki turned out to be 20 nM in data set [1], 1.72 nM in data set [2] and 1.5 nM in data set [4]. The remaining at 1 h came out at 92% in the data set with CES1b/CES1c/CES2 and 100% in data set [11]. Further, the logD in data set [3] worked out at 5.29. Moreover, the Ratio Ki in the data set listed under Homo sapiens [6] was 11.

Consider `COC(=O)[C@H]1[C@@H](c2ccc(C)cc2)C[C@@H]2CC[C@H]1N2C/C=C/I`, for which the Ki in [7] is > 1000 nM; in [9], 500 nM.

`O=C(O)[C@H]1[C@@H](c2ccc(I)cc2)C[C@@H]2CC[C@H]1N2C/C=C/I`: the Ki amounted to 785 nM in data set [1], 37 nM in [2] and 71.4 nM in [4]. Also, the pH-dependent lipophilicity (logD) in [3] stood at 0.8.

As for `O=C(OCC[18F])[C@H]1[C@@H](c2ccc(I)cc2)C[C@@H]2CC[C@H]1N2C/C=C/I`, in data set [10], the metabolised at 1 h came to 71.6%. Moreover, the remaining at 1 h with CES1b/CES1c/CES2 came out at 92%; in data set [11] it was 100%.
